Laboratory results published in ChEMBL document CHEMBL1144552, “Synthesis and antitumor activities of a series of novel quinoxalinhydrazides” (Bioorg Med Chem, 2007).
Active and inactive are the calls of the source. The calls are words filed in the database; no cut-off is given here.

Columns and labels:
MDA-MB-435 [1] = assay: Cytotoxicity against human MDA-MB-435 cells after 72 hrs by MTT assay; type: cell-based; conditions: MDA-MB-435, 72 h
Method in brief: (§1)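 Monolayer cultures in RPMI 1640 with 10% FBS and 2 mmol/L L-glutamine, 37 °C, 5% CO2, used in exponential growth and checked for mycoplasma by PCR. Cells were seeded in 96-well plates, allowed to attach, then exposed continuously to drug for 72 h. MTT (final 0.5 mg/mL) was added for 4 h at 37 °C, formazan dissolved in DMSO, absorbance read at 570 nm. Triplicate.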

LNCaP [2] = assay: Cytotoxicity against human LNCap cells after 72 hrs by MTT assay; type: cell-based; method in brief: as §1
HCT-116 [3] = assay: Cytotoxicity against human HCT116 cells expressing p53 gene after 72 hrs by MTT assay; type: cell-based; conditions: HCT-116, 72 h; method in brief: as §1
HT-29 [4] = assay: Cytotoxicity against human HT29 cells after 72 hrs by MTT assay; type: cell-based; conditions: HT-29, 72 h; method in brief: as §1
HCT-116 [5] = assay: Cytotoxicity against p53 deficient human HCT116 cells after 72 hrs by MTT assay; type: cell-based; conditions: HCT-116, 72 h; method in brief: as §1
MDA-MB-435 [6] = assay: Inhibition of colony formation of human MDA-MB-435 cells at >=1 uM after 24 hrs; type: functional, cell-based
Method in brief: (§2)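 Cells were plated at 100 cells/well in 6-well plates and allowed to attach. Serial dilutions were added the next day for 24 h exposure. Cells were then washed in PBS and grown in drug-free medium for 8–10 days until colonies formed. Colonies were fixed in 1% glutaraldehyde for 30 min, stained with 2% crystal violet for 30 min, imaged and counted. Means of at least three independent experiments.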

HT-29 [7] = assay: Inhibition of colony formation of human HT29 cells at >=1 uM after 24 hrs; type: functional, cell-based; method in brief: as §2
HCT-116 [8] = assay: Inhibition of colony formation of p53 deficient human HCT116 cells at >=1 uM after 24 hrs; type: functional, cell-based; method in brief: as §2
LNCaP [9] = assay: Inhibition of colony formation of human LNCap cells at >=1 uM after 24 hrs; type: functional, cell-based; method in brief: as §2
HCT-116 [10] = assay: Inhibition of colony formation of p53 expressing human HCT116 cells at >=1 uM after 24 hrs; type: functional, cell-based; method in brief: as §2

Row | Compound | IC50 (MDA-MB-435 [1]) | IC50 (LNCaP [2]) | IC50 (HCT-116 [3]) | IC50 (HT-29 [4]) | IC50 (HCT-116 [5]) | Activity (MDA-MB-435 [6]) | Activity (HT-29 [7]) | Activity (HCT-116 [8]) | Activity (LNCaP [9]) | Activity (HCT-116 [10])
1 | O=C(NNc1nc2cc(F)ccc2n2cccc12)c1cnccn1 | 4 µM | 0.4 µM | 0.6 µM | 0.9 µM | 0.9 µM | – | – | – | – | –
2 | NCCC(=O)NNc1nc2ccccc2n2cccc12 | > 20 µM | – | > 20 µM | > 20 µM | > 20 µM | – | – | – | – | –
3 | O=C(NNc1nc2ccccc2n2cccc12)C1CSCN1 (centres undefined) | > 20 µM | – | 15 µM | 14 µM | 10 µM | – | – | – | – | –
4 | O=C(NNc1nc2cc(F)ccc2n2cccc12)c1cccs1 | > 20 µM | – | > 20 µM | > 20 µM | > 20 µM | – | – | – | – | –
5 | COc1ccccc1C(=O)NNc1nc2ccccc2n2cccc12 | > 20 µM | – | > 20 µM | > 20 µM | > 20 µM | – | – | – | – | –
6 | O=C(NNc1nc2ccccc2n2cccc12)c1cc2ccccc2[nH]1 | > 20 µM | – | > 20 µM | > 20 µM | > 20 µM | – | – | – | – | –
7 | O=C(NNc1nc2cc(F)ccc2n2cccc12)c1cnc2ccccc2n1 | 15 µM | – | 8 µM | 13 µM | 11 µM | – | – | – | – | –
8 | O=C(NNc1nc2cc(F)ccc2n2cccc12)c1cccnc1 | > 20 µM | – | > 20 µM | > 20 µM | > 20 µM | – | – | – | – | –
9 | O=C(NNc1nc2cc(F)ccc2n2cccc12)c1ccccc1F | > 20 µM | – | > 20 µM | > 20 µM | > 20 µM | – | – | – | – | –
10 | O=C(NNc1nc2ccccc2n2cccc12)c1c[nH]c2ccccc12 | > 20 µM | – | > 20 µM | > 20 µM | > 20 µM | – | – | – | – | –
11 | O=C(NNc1nc2cccc(F)c2n2cccc12)c1cnccn1 | 3 µM | 0.4 µM | 0.4 µM | 0.3 µM | 0.3 µM | Active | Active | Active | Active | Active
12 | O=C(NNc1nc2cc(F)ccc2n2cccc12)c1ccco1 | > 20 µM | – | > 20 µM | > 20 µM | > 20 µM | – | – | – | – | –
13 | O=C(NNc1nc2cc(F)ccc2n2cccc12)c1ccccn1 | > 20 µM | > 20 µM | > 20 µM | 17 µM | > 20 µM | – | – | – | – | –
14 | O=C(NNc1nc2ccccc2n2cccc12)c1ccc2cc[nH]c2c1 | > 20 µM | – | > 20 µM | > 20 µM | > 20 µM | – | – | – | – | –
